Source: ChEMBL document CHEMBL1129557, “Aryl phosphoramidate derivatives of d4T have improved anti-HIV efficacy in tissue culture and may act by the generation of a novel intracellular metabolite” (J Med Chem, 1996)

Experiments:
[1] = system: CEM-TK(-) (Homo sapiens); assay: Activity against HIV-1 in CEM/TK cells (in vitro)
[2] = system: CCRF-CEM; assay: Cytotoxic concentration against CEM cells (in vitro); format: functional; conditions: Homo sapiens
Summary of the method: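 Mock-infected CEM cultures exposed to compound dilutions alongside the antiviral assay and scored at day 4. CC₅₀ is the concentration reducing cell number by 50%.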

[3] = system: CCRF-CEM; assay: Activity against HIV-2 in CEM cells (in vitro); format: functional, cell-based; conditions: Homo sapiens
Summary of the method: (§1)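 Cells at 5 × 10⁵/mL infected with HIV-1 (IIIB) or HIV-2 (ROD) at about 100 CCID50/mL, then mixed with dilutions of test compound. After 4 days, giant cell formation scored microscopically. EC₅₀ is the concentration cutting giant cells by 50%. Mean of two to four independent experiments.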

[4] = system: CCRF-CEM; assay: Activity against HIV-1 in CEM cells (in vitro); format: functional, cell-based; conditions: Homo sapiens
Summary of the method: as §1

[5] = system: MT4; assay: Cytotoxic concentration against MT-4 cells (in vitro); format: functional; conditions: Homo sapiens
Summary of the method: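 Mock-infected MT-4 cultures (5 × 10⁵ cells/mL) exposed to compound dilutions for 5 days. Viable cells counted by trypan blue. CC₅₀ is the concentration reducing viable cell number by 50%.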

[6] = system: MT4; assay: Activity against HIV-1 in MT-4 cells (in vitro); format: functional, cell-based; conditions: Homo sapiens
Summary of the method: (§2)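 MT-4 cells at 5 × 10⁵/mL infected with HIV-1 (IIIB) or HIV-2 (ROD) at about 100 CCID50/mL and exposed to compound dilutions. After 5 days, viable cells counted by trypan blue staining. EC₅₀ is the concentration protecting cells against viral cytopathogenicity by 50%. Mean of two to four independent experiments.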

[7] = system: MT4; assay: Activity against HIV-2 in MT-4 cells (in vitro); format: functional, cell-based; conditions: Homo sapiens
Summary of the method: as §2

[8] = system: CCRF-CEM; assay: Compound was tested for activity against HIV-2 in CEM cells; format: functional, cell-based; conditions: Homo sapiens
Summary of the method: as §1

Structure (SMILES)	EC50 [1] [µM]	CC50 [2] [µM]	EC50 [3] [µM]	EC50 [4] [µM]	CC50 [5] [µM]	EC50 [6] [µM]	EC50 [7] [µM]	EC50 [8] [µM]
COC(=O)C(C)NP(=O)(OCC1C=CC(n2cc(C)c(=O)[nH]c2=O)O1)Oc1ccc(Br)cc1Br (stereo not drawn)	0.025	16	0.055	0.04	–	–	–	–
Cc1cn([C@H]2C[C@H](N=[N+]=[N-])[C@@H](CO)O2)c(=O)[nH]c1=O [ZIDOVUDINE]	> 100	> 500	–	–	6	–	–	–
COC(=O)C(Cc1ccccc1)NP(=O)(OCC1C=CC(n2cc(C)c(=O)[nH]c2=O)O1)Oc1ccccc1 (stereo not drawn)	0.33	216	1.35	0.8	34.1	0.19	0.38	–
COC(=O)C(CC(C)C)NP(=O)(OCC1C=CC(n2cc(C)c(=O)[nH]c2=O)O1)Oc1ccccc1 (stereo not drawn)	0.4	> 250	–	1.1	61.5	0.2	0.47	2.23
COC(=O)C(C)NP(=O)(OCC1C=CC(n2cc(C)c(=O)[nH]c2=O)O1)Oc1cc(Cl)cc(Cl)c1 (stereo not drawn)	0.11	26.9	0.15	0.11	10.5	0.037	0.12	–
COC(=O)C(C)NP(=O)(OCC1C=CC(n2cc(C)c(=O)[nH]c2=O)O1)Oc1c(F)c(F)c(F)c(F)c1F (stereo not drawn)	8.5	115	3.7	2.5	82.2	1.72	4.07	–
COC(=O)CNP(=O)(OCC1C=CC(n2cc(C)c(=O)[nH]c2=O)O1)Oc1ccccc1 (stereo not drawn)	7	> 250	6	6	> 250	1.34	6.71	–
Cc1cn([C@H]2C=C[C@@H](CO)O2)c(=O)[nH]c1=O [STAVUDINE]	33.3	174	0.775	0.8	19	0.651	0.77	–
COC(=O)C(C)NP(=O)(OC[C@@H]1C=C[C@H](n2cc(C)c(=O)[nH]c2=O)O1)Oc1cccc(C(F)(F)F)c1 (stereo partly drawn)	0.11	29.8	0.15	0.15	9.75	0.046	0.11	–
COC(=O)C(CCSC)NP(=O)(OCC1C=CC(n2cc(C)c(=O)[nH]c2=O)O1)Oc1ccccc1 (stereo not drawn)	0.33	> 250	0.8	0.6	22	0.23	0.38	–
COC(=O)C(C)NP(=O)(OC)OCC1C=CC(n2cc(C)c(=O)[nH]c2=O)O1 (stereo not drawn)	> 250	> 250	50	20	> 250	25.4	50.9	–
CCc1ccc(OP(=O)(NC(C)C(=O)OC)OCC2C=CC(n3cc(C)c(=O)[nH]c3=O)O2)cc1 (stereo not drawn)	0.06	60	0.16	0.07	> 100	0.057	0.063	–
CCOP(=O)(NC(C)C(=O)OC)OCC1C=CC(n2cc(C)c(=O)[nH]c2=O)O1 (stereo not drawn)	48	> 250	240	48	> 250	28.5	62.5	–
COC(=O)C(C)NP(=O)(OC[C@@H]1C=C[C@H](n2cc(C)c(=O)[nH]c2=O)O1)Oc1ccccc1 (stereo partly drawn)	0.075	100	0.2	0.182	> 100	0.0665	0.067	–
COC(=O)C(NP(=O)(OCC1C=CC(n2cc(C)c(=O)[nH]c2=O)O1)Oc1ccccc1)C(C)C (stereo not drawn)	4	> 250	12.5	12.5	> 250	3.58	11.2	–
